This is a sample that favours compounds with a hit; in the whole collection about 3.8% have one here.
RAM network inh – blocks the yeast RAM network | S. cerevisiae dse1pr::URA3 reporter, 5-FOA growth OD615, 2 d; analog-sensitive cbk1-as2 kinase mutant strain | inhibition, % at 50 µM | 190,000 tested, 1.8% active | AID 868;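 active = inhibition above a set limit, 3 SD over mean compound inhibition, cut at about 8.4% in these data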;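 note: 0% = DMSO-only wells with no growth and 100% = 10 µM 1-NA-PP1 full growth; inhibition rescues growth on 5-FOA so higher OD means more RAM inhibition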
Measles CPE – protection of cells from measles virus; Measles virus-infected cells, CPE protection, absorbance; protection (pct of control), % at 4 µM; 140,000 tested, 1.5% active; AID 841; in the data active = protection mostly above about 24%, no sharp cut-off; inactive = mostly below about 26%
SDO1 yeast rescue – sdo1-depleted yeast growth rescue; AID 817; S. cerevisiae sdo1-depleted JHY4D growth rescue, OD600 30 h; hits give high values; pdr5 snq2 efflux-pump mutant strain; z-score at 10 µM; 140,000 tested, 0.21% active;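 active = z-score above 3 at both the 24 hr and the 30 hr optical density reads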;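 note: z-score against mean and SD of all compound wells on the same plate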
Yeast growth inh – reduces growth of yeast BB579 in restrictive medium; S. cerevisiae BB579 growth, OD615, 48 h; inhibition, % at 10 µM; 140,000 tested, 0.51% active; AID 804;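 active = inhibition above a set limit, 3 SD over the mean compound inhibition, cut at about 44% in these data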
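Test system: S. cerevisiae DeaD strain BB579 yeast; Medium: restrictive CSMM-D medium; Compound: one dose, 10 µM compound with 0.25% DMSO; Incubation: 4 h cell preincubation, 48 h compound exposure, 30 °C humidified; Signal: OD at 615 nm; Benchmarks: amphotericin B at 10 µg/mL as positive control.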
Yeast life ext – extends the lifespan of yeast; S. cerevisiae growth with nicotinamide, OD615; deaD strain in restrictive glucose medium; inhibition of the nicotinamide effect, % at 10 µM; 130,000 tested, 0.68% active;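 active = inhibition above a set limit, placed 3 SD over the median of all compounds, cut at about 26% in these data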;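 note: 0% = nicotinamide-treated wells and 100% = cells grown without nicotinamide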
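System: DeaD-strain S. cerevisiae / Buffer or medium: CSMM-D, restrictive glucose (dextrose) synthetic minimal medium / Probe or stimulus: nicotinamide, 1.5 mM, co-present with compound / Compound: one concentration, 10 µM, DMSO 0.25% / Incubation: 48 h compound exposure at 30 °C, humidified / Technique: optical density (absorbance) at 615 nm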
Starred values were filed as active, the others as inactive; · = no result given; + = active, no number.

SMILES | RAM network inh | Measles CPE | SDO1 yeast rescue | Yeast growth inh | Yeast life ext
CCOC(=O)C1=NNC2(c3ccc(Cl)cc3)C(=O)N(c3ccc(C)cc3)C(=O)C12 (centres undefined) | 11* | 16 | 1.1 | -9 | -1
CN(C)c1ccc(C(=O)c2ccccc2)cc1 | 1 | 44* | 0.58 | -4 | -8
Cc1ccc(C)c(Nc2nc3c(S(=O)(=O)c4ccccc4)nnn3c3ccccc23)c1 | 8.4* | 6 | 2.2 | -38 | 2
COc1ccc(OC)c(NC(=O)CSc2nnc(C)n2Cc2ccccc2)c1 | 9.2* | 10 | 0.54 | -13 | -8
CC(C)C(=O)NCCc1c[nH]c2ccccc12 | 0 | 6 | 0.97 | -19 | 4
COc1ccc(C2C3=C(CC(C)(C)CC3=O)Nc3c2c(=O)[nH]c(=O)n3Cc2ccccc2)cc1OC (centres undefined) | 6 | 10 | -0.12 | -41 | -3
CC(C)N1CCN(Cc2cccc(-n3cccn3)c2)CC1CCO (centres undefined) | 3 | · | · | · | ·
CCOC1(c2ccccc2)OC(=O)c2ccccc21 (centres undefined) | 1 | 3 | -0.37 | -25 | -1
CCOc1ccccc1-c1nc(C(N)=O)c2[nH]c(=O)n(-c3ccccc3)c2n1 | 9.7* | 14 | 0.67 | -26 | -5
COc1ccc(C(=O)Nc2ccc(/C(C)=N/NC(=O)c3ccccc3O)cc2)cc1OC | 5 | 45* | -0.28 | -8 | -2
O=C(CC1SC(=O)N(Cc2cccc3ccccc23)C1=O)Nc1nccs1 (centres undefined) | 4 | 2 | -1.5 | -35 | 0
O=C(Cc1ccccc1)Nc1nnc(-c2cccs2)s1 | 1 | 22 | -0.87 | -18 | -17
CC(C)NC(=O)COC(=O)c1ccccc1C(=O)c1ccccc1 | 4 | · | · | · | ·
O=C(NC1CCCCC1)N(C1=NCCCCC1)c1ccc(Br)cc1 | 1 | 7 | -0.66 | -19 | 10
COCCn1c(-c2ccc(OC)cc2)nc2ccccc21 | 0 | 6 | 0.54 | -30 | -12
CCOC(=O)c1cccc(COC(=O)c2cccc(-c3nnc(-c4ccccc4)o3)c2)c1 | 8.9* | 7 | -0.55 | -14 | 0
CCOC(=O)/C(=C\Nc1ccc(OC(F)(F)F)cc1)Sc1ncc(C(F)(F)F)cc1Cl | 7 | 13 | -0.59 | -48 | -4
COCc1c(C(=O)OC/C(O)=C(\C#N)c2nc3ccccc3[nH]2)oc2ccccc12 | 4 | · | · | · | ·
Cc1ccc(S(=O)(=O)c2cn(CC(=O)Nc3ccccc3)c3ccc(F)cc3c2=O)cc1 | 6 | 24 | 0.32 | -11 | 5
CC(NC(=O)Nc1ccc(Cl)cc1)C(c1cccs1)N1CCOCC1 (centres undefined) | 0 | 32 | 0.1 | 49* | -7
CCN(CC)S(=O)(=O)c1ccc(-c2ccc(S(=O)(=O)N(CC)CC)cc2)cc1 | 8 | 5 | -1.1 | -66 | -8
CCOc1ccc(NC(=O)Cn2nnc(C(=O)NCc3ccccc3OC)c2N)cc1 | 9.9* | 9 | -0.12 | -60 | -3
O=C(NCCO)C1CCN(C(=O)c2ccc(-c3ccccc3)cc2)CC1 | -1 | · | · | · | ·
CCSC(C)CC1CC(=O)CC(=O)C1 (centres undefined) | 1 | 14 | 0.73 | -18 | 18
CCOc1ccc(C(=S)N2CCCC2)cc1OC | 0 | 10 | -0.07 | -14 | 0
SMILES | RAM network inh | Measles CPE | SDO1 yeast rescue | Yeast growth inh | Yeast life ext
CC(C)(O)C#Cc1ccccc1C(=O)NC(CC(N)=O)C(=O)O (centres undefined) | 2 | 65* | -0.03 | -24 | -6
COc1cccc(CNC(=O)Cc2ccc(-n3c(=O)[nH]c4ccccc4c3=O)cc2)c1 | 9.0* | 27 | 1.7 | -28 | 5
COc1cc(/C=N/OCC(=O)NC2CCCCC2)ccc1OCc1ccccc1 | 7 | 86* | -1.7 | -16 | 0
CCOC(=O)Cn1c(-c2ccccc2)nc2ccccc2c1=O | 0 | 8 | -0.97 | -39 | -21
COc1ccc(S(=O)(=O)N2CCC(C(=O)Nc3ccc4c(c3)OCCO4)CC2)cc1OC | 11* | 13 | 0.63 | -34 | -5
CCCCn1nc2cc(C(=O)NCc3ccc(C(F)(F)F)cc3C(F)(F)F)ccc2c1OCC | 6 | + | -0.04 | -36 | -14
O=C(Nc1ccc(Oc2cccc3ccccc23)cc1)c1ccco1 | 9.2* | 8 | -1.2 | -27 | -20
O=C(CSc1ccc(Cl)cc1)Nc1ccccc1Oc1ccccc1 | 3 | 19 | -0.03 | -14 | 2
N#CCCn1cc(C(=O)O)c(-c2cccs2)n1 | 2 | · | · | · | ·
Cc1ccccc1Nc1nc(N)nc(CSc2nc3ccccc3s2)n1 | 2 | 2 | -1.7 | -20 | -5
O=C(O)Cc1nn(Cc2ccc(Cl)cc2)c(=O)c2ccccc12 | 0 | · | · | · | ·

Screening results deposited in PubChem by several laboratories.
